Experimental data published in ChEMBL document CHEMBL1667795, “Phosphonic pseudopeptides as human neutrophil elastase inhibitors--a combinatorial approach” (Bioorg Med Chem, 2011).
Activity calls are given as the source filed them. The calls are words filed in the database; no cut-off is given here.

Key:
[1] = Inhibition of chymotrypsin at 2.5 uM after 30 mins relative to control
Outline: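 Suc-Ala-Ala-Pro-Phe-AMC then added, fluorescence read at Ex 350/Em 460 nm. Inhibition given as percent of enzyme activity relative to the control sample.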

[2] = target: T1, Neutrophil elastase (Homo sapiens) (UniProt P08246); assay: Inhibition of human neutrophil elastase after 15 mins
T1 sequence (whole entry): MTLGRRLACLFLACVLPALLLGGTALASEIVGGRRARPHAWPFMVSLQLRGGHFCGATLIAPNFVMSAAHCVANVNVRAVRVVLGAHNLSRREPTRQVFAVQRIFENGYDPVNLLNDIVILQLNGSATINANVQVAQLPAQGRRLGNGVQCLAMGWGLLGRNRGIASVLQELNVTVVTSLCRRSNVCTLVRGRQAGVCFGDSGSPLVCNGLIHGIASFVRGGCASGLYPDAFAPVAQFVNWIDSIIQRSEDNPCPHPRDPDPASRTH

[3] = Inhibition of trypsin at 2.5 uM after 30 mins relative to control
Outline: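 Trypsin (final 2.5 nM) preincubated 30 min at 37 °C with 2.5 µM inhibitor in 0.1 M HEPES, 0.01 M CaCl2, pH 7.5. Bzl-Arg-AFC added, fluorescence read at Ex 380/Em 505 nm. Percent inhibition relative to the control sample.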

[4] = Cytotoxicity against HGF at 250 uM after 48 hrs by MTT assay; type: cell-based; conditions: human, HGF cells; read-out: INH
Outline: (§1)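 Human gingival fibroblasts isolated from healthy gingival biopsies, grown in DMEM with 10% FBS, glutamine and penicillin/streptomycin at 37 °C, 5% CO2. Seeded 1 × 10^4 cells/well, attached overnight, then exposed 48 h to inhibitor diluted in medium from DMSO stocks; DMSO-only controls. MTT read at 570 nm, viability expressed as percent of untreated control.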

A549 [5] = assay: Cytotoxicity against human A549 cells at 250 uM after 48 hrs by MTT assay; type: functional; conditions: A549, 48 h
Outline: (§2)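 A549 lung cancer cells kept at 37 °C, 5% CO2, harvested by trypsinization and PBS wash. Seeded 1 × 10^4 cells/well, attached overnight, then 48 h with inhibitor diluted in medium from DMSO stocks; DMSO-only controls. MTT absorbance at 570 nm, growth as percent of untreated control, mean ± one SD.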

[6] = Cytotoxicity against HGF at 500 uM after 48 hrs by MTT assay; type: cell-based; conditions: human; outline: as §1
A549 [7] = assay: Cytotoxicity against human A549 cells at 125 to 500 uM after 48 hrs by MTT assay; type: functional; outline: as §2
A549 [8] = assay: Cytotoxicity against human A549 cells at 500 uM after 48 hrs by MTT assay; type: functional; conditions: A549, 48 h; outline: as §2

Compound	inhibition [1]	kinact/Ki (second-order inactivation rate constant) [2]	inhibition [3]	cytotoxicity at 48 h, 250 µM [4]	inhibition at 250 µM (A549 [5])	Activity [6]	inhibition (INH) (A549 [7])	inhibition at 500 µM (A549 [8])
CSCC[C@H](NC(=O)OCc1ccccc1)C(=O)O[C@H](C(=O)N[C@H](C(C)C)P(=O)(Oc1ccc(SC)cc1)Oc1ccc(SC)cc1)C(C)C	15%	5050 M⁻¹ s⁻¹	inactive					
CCCCN(C(=O)CNC(=O)OCc1ccccc1)[C@@H](CCc1ccccc1)C(=O)N[C@H](C(C)C)P(=O)(Oc1ccc(SC)cc1)Oc1ccc(SC)cc1	15%	1420 M⁻¹ s⁻¹	inactive	10%	70%	Toxic	50%	
CSCC[C@H](NC(=O)OCc1ccccc1)C(=O)O[C@@H](Cc1ccccc1)C(=O)N[C@H](C(C)C)P(=O)(Oc1ccc(Cl)cc1)Oc1ccc(Cl)cc1	inactive	695 M⁻¹ s⁻¹	inactive					
CSCC[C@H](NC(=O)OCc1ccccc1)C(=O)O[C@@H](CCSC)C(=O)N[C@H](C(C)C)P(=O)(Oc1ccc(Cl)cc1)Oc1ccc(Cl)cc1	inactive	40100 M⁻¹ s⁻¹	inactive		25%			60%
CSCC[C@H](NC(=O)OCc1ccccc1)C(=O)O[C@H](C(=O)N[C@H](C(C)C)P(=O)(Oc1ccc(Cl)cc1)Oc1ccc(Cl)cc1)C(C)C	15%	20500 M⁻¹ s⁻¹	inactive					
CSCC[C@H](NC(=O)OCc1ccccc1)C(=O)O[C@H](C(=O)N[C@H](C(C)C)P(=O)(Oc1ccc(Cl)cc1)Oc1ccc(Cl)cc1)c1ccc([N+](=O)[O-])cc1	inactive	165 M⁻¹ s⁻¹	inactive					
CSCC[C@H](NC(=O)OCc1ccccc1)C(=O)O[C@@H](CC(C)C)C(=O)N[C@H](C(C)C)P(=O)(Oc1ccc(SC)cc1)Oc1ccc(SC)cc1	inactive	4400 M⁻¹ s⁻¹	inactive					
CSCC[C@H](NC(=O)OCc1ccccc1)C(=O)O[C@H](C(=O)N[C@H](C(C)C)P(=O)(Oc1ccc(SC)cc1)Oc1ccc(SC)cc1)c1ccc(F)cc1	inactive	4850 M⁻¹ s⁻¹	inactive					
CSCC[C@H](NC(=O)OCc1ccccc1)C(=O)O[C@@H](CCc1ccccc1)C(=O)N[C@H](C(C)C)P(=O)(Oc1ccc(Cl)cc1)Oc1ccc(Cl)cc1	inactive	1620 M⁻¹ s⁻¹	inactive					
CCCCN(C(=O)CNC(=O)OCc1ccccc1)[C@@H](Cc1ccccc1)C(=O)N[C@H](C(C)C)P(=O)(Oc1ccc(SC)cc1)Oc1ccc(SC)cc1	14%	1360 M⁻¹ s⁻¹	inactive					
CSCC[C@H](NC(=O)OCc1ccccc1)C(=O)O[C@H](C(=O)N[C@H](C(C)C)P(=O)(Oc1ccc(Cl)cc1)Oc1ccc(Cl)cc1)c1ccc(F)cc1	16%	215 M⁻¹ s⁻¹	inactive					
CSCC[C@H](NC(=O)OCc1ccccc1)C(=O)O[C@@H](Cc1ccccc1)C(=O)N[C@H](C(C)C)P(=O)(Oc1ccc(SC)cc1)Oc1ccc(SC)cc1	inactive	605 M⁻¹ s⁻¹	inactive					
CSCC[C@H](NC(=O)OCc1ccccc1)C(=O)O[C@@H](CCSC)C(=O)N[C@H](C(C)C)P(=O)(Oc1ccc(SC)cc1)Oc1ccc(SC)cc1	14%	5900 M⁻¹ s⁻¹	inactive					
CCCCCC(=O)N1CCN([C@H](C(=O)N[C@H](C(C)C)P(=O)(Oc2ccc(SC)cc2)Oc2ccc(SC)cc2)c2ccc(OC)c(OC)c2)CC1	inactive	125 M⁻¹ s⁻¹	inactive					
CCCCN(C(=O)CNC(=O)OCc1ccccc1)[C@H](C(=O)N[C@H](C(C)C)P(=O)(Oc1ccc(SC)cc1)Oc1ccc(SC)cc1)C(C)C	8%	495 M⁻¹ s⁻¹	inactive					
CSCC[C@H](NC(=O)OCc1ccccc1)C(=O)O[C@H](C(=O)N[C@H](C(C)C)P(=O)(Oc1ccc(SC)cc1)Oc1ccc(SC)cc1)c1ccc([N+](=O)[O-])cc1	inactive	430 M⁻¹ s⁻¹	inactive					
CSCC[C@H](NC(=O)OCc1ccccc1)C(=O)O[C@@H](CC(C)C)C(=O)N[C@H](C(C)C)P(=O)(Oc1ccc(Cl)cc1)Oc1ccc(Cl)cc1	inactive	7250 M⁻¹ s⁻¹	inactive					75%
COc1ccc([C@H](OC(=O)[C@H](CCSC)NC(=O)OCc2ccccc2)C(=O)N[C@H](C(C)C)P(=O)(Oc2ccc(SC)cc2)Oc2ccc(SC)cc2)cc1OC	22%	3800 M⁻¹ s⁻¹	inactive					
COc1ccc([C@H](OC(=O)[C@H](CCSC)NC(=O)OCc2ccccc2)C(=O)N[C@H](C(C)C)P(=O)(Oc2ccc(Cl)cc2)Oc2ccc(Cl)cc2)cc1OC	21%	165 M⁻¹ s⁻¹	inactive					
CCCCCC(=O)N1CCN([C@H](C(=O)N[C@H](C(C)C)P(=O)(Oc2ccc(SC)cc2)Oc2ccc(SC)cc2)c2ccc(F)cc2)CC1	inactive	330 M⁻¹ s⁻¹	inactive					
CCCCN(C(=O)CNC(=O)OCc1ccccc1)[C@@H](CC(C)C)C(=O)N[C@H](C(C)C)P(=O)(Oc1ccc(SC)cc1)Oc1ccc(SC)cc1	inactive	145 M⁻¹ s⁻¹	inactive					
CCCCCC(=O)N1CCN([C@@H](CCSC)C(=O)N[C@H](C(C)C)P(=O)(Oc2ccc(SC)cc2)Oc2ccc(SC)cc2)CC1		140 M⁻¹ s⁻¹	inactive					
CSCC[C@H](NC(=O)OCc1ccccc1)C(=O)O[C@@H](CCc1ccccc1)C(=O)N[C@H](C(C)C)P(=O)(Oc1ccc(SC)cc1)Oc1ccc(SC)cc1	inactive	765 M⁻¹ s⁻¹	inactive					
CCCCCC(=O)N1CCN([C@H](C(=O)N[C@H](C(C)C)P(=O)(Oc2ccc(SC)cc2)Oc2ccc(SC)cc2)c2ccc([N+](=O)[O-])cc2)CC1	inactive	140 M⁻¹ s⁻¹	inactive					
